This is one part of a sample in which hits are shown more often than they occur.
E coli WT inh – blocks growth of wild type E. coli BW25113. E. coli BW25113 growth inhibition, OD600. inhibition, % at 10 µM. 0.05% of 20,000 active; in the data active = inhibition above about 40%;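 also: bacteria exposed to compound for 20 hours at 37 °C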
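Material: bacterial strain in a whole-cell growth screen; Amount: inoculum from a 1:1000 dilution of a 1.5 h subculture; Buffer or medium: LB plus kanamycin 50 µg/mL; Dosing: one dose, 10 µM final; Times: compound exposure of 20 h at 37 °C; Measured by: absorbance at 615 nm as a measure of bacterial growth.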
Active calls of the source: *.

SMILES	E coli WT inh
CCn1cc(C(=O)OCc2ccc(F)cc2)c(=O)c2ccc(C)nc21	-7.6
O=C(O)CN(Cc1ccccc1)S(=O)(=O)c1ccc(F)cc1	-11.7
CC(=O)N1CCc2cc(S(=O)(=O)NCCC3=CCCCC3)ccc21	-0.3
Cc1cccc2cc(CN(Cc3nnnn3Cc3ccco3)C3CCCC3)c3nnnn3c12	-3.5
CC1CCc2cc(F)cc3c(=O)c(C(=O)O)cn1c23 (centres undefined)	43.9*
CCN1CCN(c2cc3c(cc2F)c(=O)c(C(=O)O)cn3C2CC2)CC1	72.2*
CS(=O)(=O)Nc1ccc(C(=O)NC2CCCC2)cc1	4.5
OC(COc1ccc2c(c1)CCC2)Cn1cnc2ccccc21 (centres undefined)	-20.3
CS(=O)(=O)N(CC(=O)N1CCCCCC1)c1ccc2c(c1)OCCO2	-8.0
CC1CCc2cc(F)cc3c(O)c(C(=O)NCC4CCCO4)c(=O)n1c23 (centres undefined)	7.2
CC(C)C(=O)Nc1cccc(NC(=O)CCN2C(=O)c3ccccc3S2(=O)=O)c1	-7.2
COc1ccc(N2CCN(c3nc4c(c(=O)[nH]c(=O)n4C)n3CCCc3ccccc3)CC2)cc1	-4.8
Cn1nnnc1SCC(=O)N1CCN(c2cccc(Cl)c2)CC1	-2.3
CCOc1ccccc1-c1nnc(SCC(=O)Nc2ccccc2)o1	2.2
c1ccc(NCCCNc2ccccc2)cc1	-16.3
CCC(=O)c1cc(F)c(N2CCN(C(=O)Cc3ccccc3)CC2)cc1C	-17.0
CCOC(=O)C1=C(c2ccccc2)N2CCN=C2S1	-2.6
CN(C)CCCN1C(=O)C(=O)/C(=C(/O)c2ccc3c(c2)OCO3)C1c1cccnc1 (centres undefined)	-17.1
CCOC(=O)COc1ccc2c(c1)c(C(=O)OCC)c(C)n2CC	-22.8
CCCCc1nnc(SCCSc2nnc(CCCC)n2N)n1N	-24.9
CC(CN(C)Cc1ccccc1)OC(=O)c1ccc2c(c1)OCCO2 (centres undefined)	-1.8
CC(=O)c1cc(OC(=O)c2ccncc2)ccc1OC(=O)c1ccncc1	-23.5
CCOC(=O)c1cn(CC)c2cc(N3CCOCC3)c(F)cc2c1=O	15.5
Cc1[nH]c(=O)[nH]c(=O)c1S(=O)(=O)N1c2ccc(F)cc2CCC1C (centres undefined)	-4.1
O=C(CSc1nc(N2CCCCC2)nc(N2CCCCC2)n1)NC1CCCCC1	-1.0
SMILES	E coli WT inh
CCCOC(=O)c1ccc(-c2c(C)noc2-c2ccc(OC)cc2O)o1	-6.7
CC(=O)Nc1nc(CC(C)C)cc(-c2ccco2)c1C#N	-1.3
N#CC1=C(N)N2C(=C(C#N)C13CCCCC3)SC1CCCCC12O (centres undefined)	-4.2
Cc1ccc2nc(Nc3ccc4[nH]c(=O)[nH]c4c3)c(-n3nc(C)cc3C)nc2c1	-15.5
Cc1ccc(S(=O)(=O)Cn2nnnc2CN(Cc2ccco2)CC2CCCO2)cc1 (centres undefined)	10.1
COc1ccc([C@@H]2Sc3ccccc3N(CCN(C)C)C(=O)[C@@H]2OC(C)=O)cc1	3.1
c1ccc(-c2nnc3sc(CN4CCc5ccccc54)cn23)cc1	-13.5
COc1cc(OC)nc(NC(=O)CSc2nnc(-c3ccccc3)n2C2CCCCC2)n1	-11.2
CCn1cc(C(=O)O)c(=O)c2cc(F)c(N3CCNCC3)nc21	75.3*
COCCn1c(CN2CCN(c3ccccc3F)CC2)nc2c1c(=O)n(C)c(=O)n2C	9.9
Cc1cc2nc(C3CCN(CC4COc5ccccc5O4)CC3)[nH]c2cc1C (centres undefined)	6.2
CN(C1=NC(=O)C(CC(=O)Nc2ccc(Br)cc2)S1)c1ccc(O)cc1 (centres undefined)	-0.5
CCOc1ccc(C(=O)OCc2nnc(-c3cccs3)o2)cc1OC	-2.2
Cc1ccc2c(C)nc(NC3=NCN(C(C)C)CN3)nc2c1	1.8
CN(CCCC(=O)Nc1ccncc1)S(=O)(=O)c1ccc(Cl)cc1	9.5
Clc1ccc(Br)cc1-c1nc(-c2cccnc2)no1	-1.0
Cc1cc(NC(=O)CSc2nccn2-c2ccc(Cl)cc2)no1	4.8
CCn1cc(C(=O)O)c(=O)c2ccc(C)nc21	26.4
C=CCOc1cccc(C2/C(=C(/O)c3ccccc3)C(=O)C(=O)N2CCCN2CCOCC2)c1 (centres undefined)	-17.7
CCC(=O)N1CCN(c2ccccc2NC(=O)COc2ccccc2Cl)CC1	-1.7
COCc1nnc(NS(=O)(=O)c2ccc(Br)cc2)s1	-0.6
Nc1nonc1-n1nnc(C(=O)c2ccccc2)c1-c1ccccc1	1.3
CCOC(=O)N1CCN(c2cc3nccnc3cc2F)CC1	-7.1
COc1cc(OC)cc(C(=O)N2c3ccc(F)cc3CCC2C)c1 (centres undefined)	0.6
COc1ccccc1-n1c(=O)oc2ccc(Cl)cc2c1=O	10.8
SMILES	E coli WT inh
COc1ccc(NCC(=O)Nc2ccc(Cl)cc2C)c(OC)c1	-6.8
CCOC(=O)N1CCN(C(=O)c2cn(CC)c3cc(N4CCN(C)CC4)c(F)cc3c2=O)CC1	70.9*
Cc1cc(C)n(S(=O)(=O)Cc2ccccc2)n1	8.0
CCOc1cc(C(=O)NCCOC)ccc1OC	-14.3
Oc1ccc(Br)cc1/C=N/n1cnc2ccccc21	-18.9
CCCCC(CC)C(=O)Nc1ccccc1C(=O)NC(C)C (centres undefined)	-15.4
O=c1c2ccc(-c3nnc4n3-c3ccccc3SC4)cc2nc2n1CCCCC2	-1.1
Cc1cc(N2CCC3(CC2)OCCO3)n2nc(C)c(-c3ccc(Cl)cc3)c2n1	19.0
CC1CC(C)CN(Cc2nc3c(c(=O)n(C)c(=O)n3C)n2Cc2ccccc2Cl)C1 (centres undefined)	2.0
Cc1nc2ccccn2c1/C(O)=C1\C(=O)C(=O)N(CCCN(C)C)C1c1ccc(F)cc1 (centres undefined)	5.8
Cc1cc(C)n(C(=O)c2cccc(S(=O)(=O)N3CCCC3)c2)n1	-15.6
COc1ccc(Cc2nnc3n2N=C(c2cc4ccccc4o2)CS3)cc1OC	-2.3
CCOC(=O)N1CCN(C(=O)c2nc3ccccc3s2)CC1	1.2
CN=C1SC(CC(=O)Nc2cc(Cl)ccc2Cl)C(=O)N1C (centres undefined)	-26.2
COc1ccc(NC(=O)Nc2cc(C)ccc2OC(F)F)c(OC)c1	-12.1
CCN1CCN(C(=O)c2cn(CC)c3ccc(S(=O)(=O)N(C)C)cc3c2=O)CC1	4.6
CCCCN1C(=O)c2ccc(C(=O)NC3=NCCS3)cc2C1=O	-16.9
COC(=O)c1c(NC(=O)CN2CCC(C)CC2)c2c(C)cccc2n1C	-22.8
Cc1nnc(Sc2nc(Sc3nnc(C)s3)nc(N3CCN(C)CC3)n2)s1	-16.4
COc1ccc(C2C3=C(CCCC3=O)Nc3nc4ccccc4n32)cc1OC (centres undefined)	-13.9
